Measured values reported in publication PMC11969444 (RSC Advances, 2025).

Experiments:
[1] = test system: PGLT-induced diabetic rats; experiment: Blood glucose level in PGLT-induced diabetes; format: in vivo
Procedure, shortened: (§1)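 Rats were given PGLT to induce diabetes and treated with test compounds for 28 days. Blood glucose and body weight were recorded on days 1, 7, 14, 21 and 28. Serum was assayed for TG, total CH, LDL, HDL, SGOT, SGPT and ALP. Groups were normal control, diabetic control and treated, n = 8 per group, shown as mean ± SEM. Treated groups were compared with diabetic control by one-way ANOVA with Dunnett's post hoc test.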

Effect on body weights = format: in vivo, rats
Procedure, shortened: as §1

[2] = test system: PGLT-induced diabetic rats; experiment: Antihyperlipidemic effects; format: in vivo; details: 10 mg kg^−1, 28 days
Procedure, shortened: as §1

[3] = test system: PGLT-induced diabetic rats; experiment: Serum hepatic marker enzymes; format: in vivo; details: 10 mg kg^−1, serum
Procedure, shortened: as §1

β-glucosidase = experiment: In vitro β-glucosidase inhibitory assay; format: biochemical; details: read-out: β-Glucosidase IC50 ± SEM; mean ± standard error of the mean
Procedure, shortened: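 β-Glucosidase solution (0.5 U mL−1) was preincubated with test compound at varying concentrations in 0.1 M phosphate buffer, pH 6.9, at 37 °C for 15 min. The reaction was started with 5 mM p-nitrophenyl-β-D-glucopyranoside solution in the same buffer and run at 37 °C for 15 min. It was stopped with 0.2 M sodium carbonate and read at 405 nm. Controls were a sample-free reaction and an enzyme-free blank.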

Structure (SMILES)	Blood glucose level ([1]; 10 mg kg^−1, 1st day) [mg per dL]	Blood glucose level ([1]; 10 mg kg^−1, 7th day) [mg per dL]	Blood glucose level ([1]; 10 mg kg^−1, 14th day) [mg per dL]	Blood glucose level ([1]; 10 mg kg^−1, 21st day) [mg per dL]	Blood glucose level ([1]; 10 mg kg^−1, 28th day, listed as p-Nitrophenyl-β-D-glucopyranoside (PGLT)) [mg per dL]	Blood glucose level ([1]; 10 mg kg^−1, 28th day, listed as p-nitrophenyl-β-D-glucopyranoside (PGLT)) [mg per dL]	Body weight (Effect on body weights; 10 mg kg^−1, 1st day)	Body weight (Effect on body weights; 10 mg kg^−1, 7th day)	Body weight (Effect on body weights; 10 mg kg^−1, 14th day)	Body weight (Effect on body weights; 10 mg kg^−1, 21st day)	Body weight (Effect on body weights; 10 mg kg^−1, 28th day)	weight loss (Effect on body weights; day 1 to day 28, PGLT-treated group) [%]	HDL [2] [mg/dL]	LDL [2] [mg/dL]	TG [2] [mg/dL]	Total CH [2] [mg/dL]	ALP [3] [IU]	SGOT [3] [IU]	SGPT [3] [IU]	IC50 (β-glucosidase) [µM]
O=[N+]([O-])c1ccc(O[C@@H]2O[C@H](CO)[C@@H](O)[C@H](O)[C@H]2O)cc1 [PGLT, p-nitrophenyl-β-D-glucopyranoside]	402.22 ± 4.97	229.56 ± 4.80	154.06 ± 4.59	119.70 ± 4.87	102.27 ± 4.31	102.27 ± 4.31	20.16 ± 1.71	19.88 ± 1.81	20.01 ± 1.61	19.70 ± 1.69	19.66 ± 1.51	2.48	55.72 ± 2.01	87.58 ± 2.96	96.36 ± 4.51	104.73 ± 4.83	171.04 ± 3.91	21.39 ± 1.79	21.17 ± 1.88	–
